According to ChEMBL document CHEMBL1138520, “Molecular and conformational determinants of pituitary adenylate cyclase-activating polypeptide (PACAP) for activation of the PAC1 receptor” (J Med Chem, 2009):
Where a SMILES comes first, the peptide text is derived from it. [ ]: non-standard residue; d: D form. 1Nal = N[C@@H](Cc1cccc2ccccc12)C(=O)O

Experiments:
[1] = molecular target: T1, Pituitary adenylate cyclase-activating polypeptide type I receptor (Homo sapiens, UniProt P41586); assay: Displacement of [125I]Ac-PACAP27 from human recombinant PAC1 receptor expressed in CHO cells by gamma- counter; type: cell-based
Target sequence in this assay (P41586 whole entry): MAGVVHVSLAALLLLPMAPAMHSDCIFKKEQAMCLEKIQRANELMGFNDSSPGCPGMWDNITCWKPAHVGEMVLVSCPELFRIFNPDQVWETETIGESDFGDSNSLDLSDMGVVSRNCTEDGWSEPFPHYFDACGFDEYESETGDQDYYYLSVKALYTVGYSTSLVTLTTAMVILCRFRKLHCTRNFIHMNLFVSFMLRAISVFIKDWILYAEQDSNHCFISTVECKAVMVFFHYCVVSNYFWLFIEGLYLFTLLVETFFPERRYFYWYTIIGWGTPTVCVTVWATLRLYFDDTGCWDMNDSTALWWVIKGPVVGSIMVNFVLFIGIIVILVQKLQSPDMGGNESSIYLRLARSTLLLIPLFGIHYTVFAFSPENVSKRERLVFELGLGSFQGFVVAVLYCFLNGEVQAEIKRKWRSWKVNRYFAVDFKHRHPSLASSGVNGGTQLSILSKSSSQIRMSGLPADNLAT

[2] = molecular target: T1, Pituitary adenylate cyclase-activating polypeptide type I receptor; assay: Agonist activity at human recombinant PAC1 receptor expressed in CHO cells assessed as PACAP38-induced calcium mobilization by FLIPR assay; type: functional, cell-based
How it was run: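 CHO cells stably expressing recombinant human PAC1, plated 24 h before assay, loaded with fluo-4 AM for 60 min at 37 °C in the dark, then rinsed into HBSS for 15 min at 37 °C. EC50 and efficacy came from nonlinear regression; 4-10 independent assays in duplicate.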
Target sequence in this assay (P41586 whole entry): as above

[3] = molecular target: T1, Pituitary adenylate cyclase-activating polypeptide type I receptor; assay: Agonist activity at human recombinant PAC1 receptor expressed in CHO cells assessed as PACAP38-induced calcium mobilization by FLIPR assay relative to PACAP38; type: functional, cell-based
How it was run: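 CHO cells stably expressing recombinant human PAC1, plated 24 h before assay, loaded with fluo-4 AM for 60 min at 37 °C in the dark, then rinsed into HBSS for 15 min at 37 °C. Peptide was added 18 s into a 150 s read (ex 480/em 525 nm), at final concentrations of 1 × 10-12 to 1 × 10^-5 M. Response was normalised to 1 × 10^-5 M PACAP38 on each plate. EC50 and efficacy came from nonlinear regression; 4-10 independent assays in duplicate.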
Target sequence in this assay (P41586 21-468 limits assumed): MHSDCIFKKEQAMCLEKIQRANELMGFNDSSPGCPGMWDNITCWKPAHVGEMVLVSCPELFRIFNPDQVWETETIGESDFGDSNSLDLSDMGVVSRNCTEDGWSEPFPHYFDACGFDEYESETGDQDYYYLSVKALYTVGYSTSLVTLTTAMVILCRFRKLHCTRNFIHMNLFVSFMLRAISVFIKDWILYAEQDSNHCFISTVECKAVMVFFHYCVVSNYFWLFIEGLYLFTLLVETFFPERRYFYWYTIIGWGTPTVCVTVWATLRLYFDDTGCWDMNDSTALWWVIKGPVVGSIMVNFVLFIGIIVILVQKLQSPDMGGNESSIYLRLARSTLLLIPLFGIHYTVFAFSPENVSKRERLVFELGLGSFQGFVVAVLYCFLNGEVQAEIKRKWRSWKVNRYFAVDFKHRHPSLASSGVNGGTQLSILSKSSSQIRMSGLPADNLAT

SMILES	IC50 [1]	EC50 [2]	Emax [3]
CC[C@H](C)[C@H](NC(=O)CNC(=O)[C@H](CC(=O)O)NC(=O)[C@H](CO)NC(=O)[C@@H](N)Cc1cnc[nH]1)C(=O)N[C@@H](Cc1ccccc1)C(=O)N[C@@H](C)C(=O)N[C@@H](CC(=O)O)C(=O)N[C@@H](CO)C(=O)N[C@@H](Cc1ccc(O)cc1)C(=O)N[C@@H](CO)C(=O)N[C@@H](CCCNC(=N)N)C(=O)N[C@@H](Cc1ccc(O)cc1)C(=O)N[C@@H](CCCNC(=N)N)C(=O)N[C@@H](CCCCN)C(=O)N[C@@H](CCC(N)=O)C(=O)N[C@@H](CCSC)C(=O)N[C@@H](C)C(=O)N[C@H](C(=O)N[C@@H](CCCCN)C(=O)N[C@@H](CCCCN)C(=O)N[C@@H](Cc1ccc(O)cc1)C(=O)N[C@@H](CC(C)C)C(=O)N[C@@H](C)C(=O)N[C@@H](C)C(=O)N[C@H](C(=O)N[C@@H](CC(C)C)C(N)=O)C(C)C)C(C)C	10.8 nM	8.75 nM	112%
CC[C@H](C)[C@H](NC(=O)CNC(=O)[C@H](CC(=O)O)NC(=O)[C@H](CO)NC(=O)[C@@H](N)Cc1cnc[nH]1)C(=O)N1c2ccccc2CC1C(=O)N[C@H](C(=O)N[C@@H](CC(=O)O)C(=O)N[C@@H](CO)C(=O)N[C@@H](Cc1ccc(O)cc1)C(=O)N[C@@H](CO)C(=O)N[C@@H](CCCNC(=N)N)C(=O)N[C@@H](Cc1ccc(O)cc1)C(=O)N[C@@H](CCCNC(=N)N)C(=O)N[C@@H](CCCCN)C(=O)N[C@@H](CCC(N)=O)C(=O)N[C@@H](CCSC)C(=O)N[C@@H](C)C(=O)N[C@H](C(=O)N[C@@H](CCCCN)C(=O)N[C@@H](CCCCN)C(=O)N[C@@H](Cc1ccc(O)cc1)C(=O)N[C@@H](CC(C)C)C(=O)N[C@@H](C)C(=O)N[C@@H](C)C(=O)N[C@H](C(=O)N[C@@H](CC(C)C)C(N)=O)C(C)C)C(C)C)[C@@H](C)O (some centres not stated)	1940 nM	35 nM	72%
CC[C@H](C)[C@H](NC(=O)CNC(=O)[C@H](CC(=O)O)NC(=O)[C@H](CO)NC(=O)[C@@H](N)Cc1cnc[nH]1)C(=O)N[C@@H](Cc1ccc(-c2ccccc2)cc1)C(=O)N[C@H](C(=O)N[C@@H](CC(=O)O)C(=O)N[C@@H](CO)C(=O)N[C@@H](Cc1ccc(O)cc1)C(=O)N[C@@H](CO)C(=O)N[C@@H](CCCNC(=N)N)C(=O)N[C@@H](Cc1ccc(O)cc1)C(=O)N[C@@H](CCCNC(=N)N)C(=O)N[C@@H](CCCCN)C(=O)N[C@@H](CCC(N)=O)C(=O)N[C@@H](CCSC)C(=O)N[C@@H](C)C(=O)N[C@H](C(=O)N[C@@H](CCCCN)C(=O)N[C@@H](CCCCN)C(=O)N[C@@H](Cc1ccc(O)cc1)C(=O)N[C@@H](CC(C)C)C(=O)N[C@@H](C)C(=O)N[C@@H](C)C(=O)N[C@H](C(=O)N[C@@H](CC(C)C)C(N)=O)C(C)C)C(C)C)[C@@H](C)O	4.5 nM	1 nM	104%
CC[C@H](C)[C@H](NC(=O)CNC(=O)[C@H](CC(=O)O)NC(=O)[C@H](CO)NC(=O)[C@@H](N)Cc1cnc[nH]1)C(=O)N[C@@H](Cc1ccccc1)C(=O)N(C)[C@H](C(=O)N[C@@H](CC(=O)O)C(=O)N[C@@H](CO)C(=O)N[C@@H](Cc1ccc(O)cc1)C(=O)N[C@@H](CO)C(=O)N[C@@H](CCCNC(=N)N)C(=O)N[C@@H](Cc1ccc(O)cc1)C(=O)N[C@@H](CCCNC(=N)N)C(=O)N[C@@H](CCCCN)C(=O)N[C@@H](CCC(N)=O)C(=O)N[C@@H](CCSC)C(=O)N[C@@H](C)C(=O)N[C@H](C(=O)N[C@@H](CCCCN)C(=O)N[C@@H](CCCCN)C(=O)N[C@@H](Cc1ccc(O)cc1)C(=O)N[C@@H](CC(C)C)C(=O)N[C@@H](C)C(=O)N[C@@H](C)C(=O)N[C@H](C(=O)N[C@@H](CC(C)C)C(N)=O)C(C)C)C(C)C)[C@@H](C)O	2040 nM	2120 nM	35.4%
CC[C@H](C)[C@H](NC(=O)CNC(=O)[C@H](CC(=O)O)NC(=O)[C@@H]1CCCN1C(=O)[C@@H](N)Cc1cnc[nH]1)C(=O)N[C@@H](Cc1ccccc1)C(=O)N[C@H](C(=O)N[C@@H](CC(=O)O)C(=O)N[C@@H](CO)C(=O)N[C@@H](Cc1ccc(O)cc1)C(=O)N[C@@H](CO)C(=O)N[C@@H](CCCNC(=N)N)C(=O)N[C@@H](Cc1ccc(O)cc1)C(=O)N[C@@H](CCCNC(=N)N)C(=O)N[C@@H](CCCCN)C(=O)N[C@@H](CCC(N)=O)C(=O)N[C@@H](CCSC)C(=O)N[C@@H](C)C(=O)N[C@H](C(=O)N[C@@H](CCCCN)C(=O)N[C@@H](CCCCN)C(=O)N[C@@H](Cc1ccc(O)cc1)C(=O)N[C@@H](CC(C)C)C(=O)N[C@@H](C)C(=O)N[C@@H](C)C(=O)N[C@H](C(=O)N[C@@H](CC(C)C)C(N)=O)C(C)C)C(C)C)[C@@H](C)O	7.8 nM	7.4 nM	94.2%

Second part, the compound after the results:

IC50 [1]	EC50 [2]	Emax [3]	SMILES
7 nM	1.5 nM	87.6%	CC[C@H](C)[C@H](NC(=O)CNC(=O)[C@H](CCC(=O)O)NC(=O)[C@H](CO)NC(=O)[C@@H](N)Cc1cnc[nH]1)C(=O)N[C@@H](Cc1ccccc1)C(=O)N[C@H](C(=O)N[C@@H](CC(=O)O)C(=O)N[C@@H](CO)C(=O)N[C@@H](Cc1ccc(O)cc1)C(=O)N[C@@H](CO)C(=O)N[C@@H](CCCNC(=N)N)C(=O)N[C@@H](Cc1ccc(O)cc1)C(=O)N[C@@H](CCCNC(=N)N)C(=O)N[C@@H](CCCCN)C(=O)N[C@@H](CCC(N)=O)C(=O)N[C@@H](CCSC)C(=O)N[C@@H](C)C(=O)N[C@H](C(=O)N[C@@H](CCCCN)C(=O)N[C@@H](CCCCN)C(=O)N[C@@H](Cc1ccc(O)cc1)C(=O)N[C@@H](CC(C)C)C(=O)N[C@@H](C)C(=O)N[C@@H](C)C(=O)N[C@H](C(=O)N[C@@H](CC(C)C)C(=O)NCC(=O)N[C@@H](CCCCN)C(=O)N[C@@H](CCCNC(=N)N)C(=O)N[C@@H](Cc1ccc(O)cc1)C(=O)N[C@@H](CCCCN)C(=O)N[C@@H](CCC(N)=O)C(=O)N[C@@H](CCCNC(=N)N)C(=O)N[C@H](C(=O)N[C@@H](CCCCN)C(=O)N[C@@H](CC(N)=O)C(=O)N[C@@H](CCCCN)C(N)=O)C(C)C)C(C)C)C(C)C)[C@@H](C)O (H-HSEGIFTDSYSRYRKQMAVKKYLAAVLGKRYKQRVKNK-NH2)
1010 nM	1010 nM	40%	CC[C@H](C)[C@H](NC(=O)CNC(=O)[C@H](CC(=O)O)NC(=O)[C@H](CO)NC(=O)[C@@H](N)Cc1cnc[nH]1)C(=O)N[C@@H](Cc1ccccc1)C(=O)N(C)[C@H](C(=O)N[C@@H](CC(=O)O)C(=O)N[C@@H](CO)C(=O)N[C@@H](Cc1ccc(O)cc1)C(=O)N[C@@H](CO)C(=O)N[C@@H](CCCNC(=N)N)C(=O)N[C@@H](Cc1ccc(O)cc1)C(=O)N[C@@H](CCCNC(=N)N)C(=O)N[C@@H](CCCCN)C(=O)N[C@@H](CCC(N)=O)C(=O)N[C@@H](CCSC)C(=O)N[C@@H](C)C(=O)N[C@H](C(=O)N[C@@H](CCCCN)C(=O)N[C@@H](CCCCN)C(=O)N[C@@H](Cc1ccc(O)cc1)C(=O)N[C@@H](CC(C)C)C(=O)N[C@@H](C)C(=O)N[C@@H](C)C(=O)N[C@H](C(=O)N[C@@H](CC(C)C)C(=O)NCC(=O)N[C@@H](CCCCN)C(=O)N[C@@H](CCCNC(=N)N)C(=O)N[C@@H](Cc1ccc(O)cc1)C(=O)N[C@@H](CCCCN)C(=O)N[C@@H](CCC(N)=O)C(=O)N[C@@H](CCCNC(=N)N)C(=O)N[C@H](C(=O)N[C@@H](CCCCN)C(=O)N[C@@H](CC(N)=O)C(=O)N[C@@H](CCCCN)C(N)=O)C(C)C)C(C)C)C(C)C)[C@@H](C)O
10.4 nM	219 nM	92.5%	CC[C@H](C)[C@H](NC(=O)CNC(=O)[C@H](CC(=O)O)N(C)C(=O)[C@H](CO)NC(=O)[C@@H](N)Cc1cnc[nH]1)C(=O)N[C@@H](Cc1ccccc1)C(=O)N[C@H](C(=O)N[C@@H](CC(=O)O)C(=O)N[C@@H](CO)C(=O)N[C@@H](Cc1ccc(O)cc1)C(=O)N[C@@H](CO)C(=O)N[C@@H](CCCNC(=N)N)C(=O)N[C@@H](Cc1ccc(O)cc1)C(=O)N[C@@H](CCCNC(=N)N)C(=O)N[C@@H](CCCCN)C(=O)N[C@@H](CCC(N)=O)C(=O)N[C@@H](CCSC)C(=O)N[C@@H](C)C(=O)N[C@H](C(=O)N[C@@H](CCCCN)C(=O)N[C@@H](CCCCN)C(=O)N[C@@H](Cc1ccc(O)cc1)C(=O)N[C@@H](CC(C)C)C(=O)N[C@@H](C)C(=O)N[C@@H](C)C(=O)N[C@H](C(=O)N[C@@H](CC(C)C)C(=O)NCC(=O)N[C@@H](CCCCN)C(=O)N[C@@H](CCCNC(=N)N)C(=O)N[C@@H](Cc1ccc(O)cc1)C(=O)N[C@@H](CCCCN)C(=O)N[C@@H](CCC(N)=O)C(=O)N[C@@H](CCCNC(=N)N)C(=O)N[C@H](C(=O)N[C@@H](CCCCN)C(=O)N[C@@H](CC(N)=O)C(=O)N[C@@H](CCCCN)C(N)=O)C(C)C)C(C)C)C(C)C)[C@@H](C)O
5 nM	1.4 nM	106%	CC[C@H](C)[C@H](NC(=O)CNC(=O)[C@H](CC(=O)O)NC(=O)[C@H](CO)NC(=O)[C@@H](N)Cc1cnc[nH]1)C(=O)N[C@@H](Cc1cccc2ccccc12)C(=O)N[C@H](C(=O)N[C@@H](CC(=O)O)C(=O)N[C@@H](CO)C(=O)N[C@@H](Cc1ccc(O)cc1)C(=O)N[C@@H](CO)C(=O)N[C@@H](CCCNC(=N)N)C(=O)N[C@@H](Cc1ccc(O)cc1)C(=O)N[C@@H](CCCNC(=N)N)C(=O)N[C@@H](CCCCN)C(=O)N[C@@H](CCC(N)=O)C(=O)N[C@@H](CCSC)C(=O)N[C@@H](C)C(=O)N[C@H](C(=O)N[C@@H](CCCCN)C(=O)N[C@@H](CCCCN)C(=O)N[C@@H](Cc1ccc(O)cc1)C(=O)N[C@@H](CC(C)C)C(=O)N[C@@H](C)C(=O)N[C@@H](C)C(=O)N[C@H](C(=O)N[C@@H](CC(C)C)C(=O)NCC(=O)N[C@@H](CCCCN)C(=O)N[C@@H](CCCNC(=N)N)C(=O)N[C@@H](Cc1ccc(O)cc1)C(=O)N[C@@H](CCCCN)C(=O)N[C@@H](CCC(N)=O)C(=O)N[C@@H](CCCNC(=N)N)C(=O)N[C@H](C(=O)N[C@@H](CCCCN)C(=O)N[C@@H](CC(N)=O)C(=O)N[C@@H](CCCCN)C(N)=O)C(C)C)C(C)C)C(C)C)[C@@H](C)O (H-HSDGI[1Nal]TDSYSRYRKQMAVKKYLAAVLGKRYKQRVKNK-NH2)
